Data published in ChEMBL document CHEMBL4706672 (J Med Chem, 2021).
Active and inactive are the calls of the source. The calls are words filed in the database; no cut-off is given here.

Assays:
MIA PaCa-2 = experiment: Antiproliferative activity against human MIA PaCa-2 cells assessed as reduction in cell viability incubated for 3 days by MTT assay; assay type: functional, cell-based; settings: MIA PaCa-2, 72 h
How it was run: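 MTT assay. Cells were seeded at 3000–6000/well and incubated overnight, then exposed to compound or DMSO vehicle for 3 days in RPMI-1640 or DMEM with 10% FBS at 37 °C, 5% CO2. MTT (3 mg/ml) was added for 3 h at 37 °C, formazan was dissolved in DMSO and absorbance read at 570 nm. IC50 from three independent experiments, mean ± SD.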

BXPC-3 [1] = experiment: Antiproliferative activity against human BxPC-3 cells assessed as reduction in cell viability incubated for 3 days by MTT assay; assay type: functional, cell-based; settings: BXPC-3, 72 h
[2] = molecular target: T1, Protein cereblon/Signal transducer and activator of transcription 3 (Homo sapiens, UniProt P40763+Q96SW2); experiment: Protac activity at CRBN/STAT3 in human BxPC-3 cells assessed as decrease in STAT3 expression level after 12 hrs by western blot analysis; assay type: cell-based
Target sequence in this assay (P40763 whole entry): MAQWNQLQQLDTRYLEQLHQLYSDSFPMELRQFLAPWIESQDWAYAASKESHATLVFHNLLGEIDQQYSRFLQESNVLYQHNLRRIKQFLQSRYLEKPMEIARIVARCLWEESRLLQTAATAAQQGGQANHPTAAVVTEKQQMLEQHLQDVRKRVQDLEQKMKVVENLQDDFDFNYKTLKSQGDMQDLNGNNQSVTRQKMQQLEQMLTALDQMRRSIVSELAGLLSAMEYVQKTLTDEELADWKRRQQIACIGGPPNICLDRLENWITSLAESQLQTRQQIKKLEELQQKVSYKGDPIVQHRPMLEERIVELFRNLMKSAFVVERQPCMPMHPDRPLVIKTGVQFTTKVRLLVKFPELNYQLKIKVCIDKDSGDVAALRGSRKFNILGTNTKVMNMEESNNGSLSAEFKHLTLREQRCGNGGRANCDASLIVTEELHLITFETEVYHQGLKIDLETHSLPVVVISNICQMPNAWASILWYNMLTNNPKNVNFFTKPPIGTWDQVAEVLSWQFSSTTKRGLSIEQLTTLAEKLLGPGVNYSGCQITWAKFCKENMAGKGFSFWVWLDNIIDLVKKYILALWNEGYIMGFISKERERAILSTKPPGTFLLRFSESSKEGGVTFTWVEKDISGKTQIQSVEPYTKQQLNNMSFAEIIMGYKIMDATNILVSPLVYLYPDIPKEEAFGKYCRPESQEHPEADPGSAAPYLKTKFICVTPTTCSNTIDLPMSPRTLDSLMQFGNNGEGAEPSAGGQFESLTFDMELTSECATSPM
Target sequence in this assay (Q96SW2 whole entry): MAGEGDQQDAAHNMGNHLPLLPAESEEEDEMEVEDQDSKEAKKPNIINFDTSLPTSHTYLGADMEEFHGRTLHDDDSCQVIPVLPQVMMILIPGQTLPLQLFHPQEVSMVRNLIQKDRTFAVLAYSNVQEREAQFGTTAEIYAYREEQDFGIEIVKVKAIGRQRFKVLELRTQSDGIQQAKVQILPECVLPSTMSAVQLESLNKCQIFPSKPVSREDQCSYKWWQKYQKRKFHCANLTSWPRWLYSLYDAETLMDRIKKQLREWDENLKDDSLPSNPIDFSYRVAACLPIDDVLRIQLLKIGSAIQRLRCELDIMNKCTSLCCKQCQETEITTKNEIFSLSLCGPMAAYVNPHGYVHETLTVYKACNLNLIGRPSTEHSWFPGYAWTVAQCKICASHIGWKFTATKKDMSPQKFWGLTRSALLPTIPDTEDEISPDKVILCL

BXPC-3 [3] = experiment: Reduction in NQO1 levels in human BxPC-3 cells at 2 uM incubated for 16 hrs by western blot analysis; assay type: functional, cell-based
How it was run: (§1)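 BxPC-3 cells seeded at 500 × 10^3 per well in 6-well plates, treated 16 h. Sonication lysis at 4 °C in Tris/NaCl/Triton/SDS buffer pH 7.4 with protease and phosphatase inhibitors, BCA protein assay, SDS-PAGE, PVDF transfer. Probed for STAT3, pSTAT3 and NQO1 with GAPDH loading control; fluorescent secondary detection.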

HEK293 = experiment: Antiproliferative activity against human HEK293 cells assessed as reduction in cell viability incubated for 24 hrs by MTT assay; assay type: functional, cell-based; settings: HEK293, 24 h
How it was run: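 HEK-293 cells were treated with compound for 24 h, in parallel with the luciferase reporter assay. Viability was read by MTT absorbance at 570 nm, and IC50 was taken from three independent experiments.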

BXPC-3 [4] = experiment: Binding affinity to PDI in human BxPC-3 cells assessed as thermal stability by measuring shift in melting temperature at 100 uM measured after 1 hr by cellular thermal shift assay; assay type: cell-based
[5] = molecular target: NAD(P)H dehydrogenase [quinone] 1 (Homo sapiens) (UniProt P15559); experiment: Binding affinity to NQO1 in human BxPC-3 cells assessed as thermal stability by measuring shift in melting temperature at 100 uM measured after 1 hr by cellular thermal shift assay; assay type: cell-based
[6] = molecular target: Protein cereblon/E3 ubiquitin-protein ligase ZFP91 (Homo sapiens, UniProt Q96SW2+Q96JP5); experiment: Protac activity at CRBN/ZFP91 in human BxPC-3 cells assessed as induction of ZF91 degradation at upto 3 uM incubated for 16 hrs by western blot analysis; assay type: cell-based; settings: dose microM <=3, time 16.0 hrs
How it was run: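 BxPC-3 cells treated for 4, 16 or 24 h across a concentration series. ZFP91 immunoblotted against GAPDH; bands quantified by densitometry, DC50 calculated from dose-response curves of the densitometry.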

BXPC-3 [7] = experiment: Antiproliferative activity against ZFP91 knockdown human BxPC-3 cells assessed as reduction in cell viability incubated for 48 hrs by MTT assay; assay type: functional, cell-based; settings: BXPC-3, 48 h
How it was run: (§2)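 BxPC-3 cells were transfected with ZFP91 siRNA or scrambled control siRNA using Lipofectamine RNAiMAX in Opti-MEM, 5 pmol siRNA per complex. Compound was added together with the siRNA complex.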

BXPC-3 [8] = experiment: Antiproliferative activity against human BxPC-3 cells harboring ZFP91siRNA assessed as reduction in cell viability incubated for 48 hrs by MTT assay; assay type: functional, cell-based; settings: BXPC-3, 48 h; how it was run: as §2
BXPC-3 [9] = experiment: Inhibition of colony formation in human BxPC-3 cells assessed as reduction in colony formation at 0.06 to 0.5 uM incubated for 7 to 10 days in presence of NQO1 inhibitor dicoumarol; settings: dose 0.06-0.5 µM
[10] = molecular target: T1, Protein cereblon/Signal transducer and activator of transcription 3; experiment: Protac activity at CRBN/STAT3 in human BxPC-3 cells assessed as effect on STAT3 expression level at 0.1 to 5 uM incubated for 16 hrs by western blot analysis; assay type: cell-based; settings: dose 0.1-5 µM; how it was run: as §1
Target sequence in this assay (P40763 2-770 limits assumed): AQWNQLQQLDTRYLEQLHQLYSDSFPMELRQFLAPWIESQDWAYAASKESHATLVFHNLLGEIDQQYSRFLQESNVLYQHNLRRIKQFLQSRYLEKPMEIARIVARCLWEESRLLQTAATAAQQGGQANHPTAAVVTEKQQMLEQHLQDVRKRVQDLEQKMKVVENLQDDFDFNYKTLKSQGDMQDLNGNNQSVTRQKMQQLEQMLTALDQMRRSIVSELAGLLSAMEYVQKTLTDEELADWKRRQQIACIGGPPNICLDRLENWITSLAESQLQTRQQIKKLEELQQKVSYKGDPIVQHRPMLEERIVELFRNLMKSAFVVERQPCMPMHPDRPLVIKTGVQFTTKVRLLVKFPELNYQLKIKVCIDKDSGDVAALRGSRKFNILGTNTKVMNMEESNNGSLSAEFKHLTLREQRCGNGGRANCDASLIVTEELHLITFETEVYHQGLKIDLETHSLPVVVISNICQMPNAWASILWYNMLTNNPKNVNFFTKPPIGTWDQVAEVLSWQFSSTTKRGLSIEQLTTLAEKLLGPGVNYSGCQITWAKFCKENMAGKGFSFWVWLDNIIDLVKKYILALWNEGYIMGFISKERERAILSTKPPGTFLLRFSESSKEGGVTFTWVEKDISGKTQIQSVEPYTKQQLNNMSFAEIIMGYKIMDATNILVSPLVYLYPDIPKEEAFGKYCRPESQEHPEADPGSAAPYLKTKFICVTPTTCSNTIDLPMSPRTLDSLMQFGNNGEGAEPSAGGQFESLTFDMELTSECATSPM
Target sequence in this assay (Q96SW2 whole entry partner): as the sequence (Q96SW2 whole entry) above

[11] = molecular target: Signal transducer and activator of transcription 3 (Homo sapiens) (UniProt P40763); experiment: Inhibition of STAT3 phosphorylation in human BxPC-3 cells at 5 uM after 16 hrs by western blot analysis; assay type: cell-based
How it was run: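 Cells were seeded in 6-well plates (BxPC-3 500 × 10^3, MIA PaCa-2 200 × 10^3 cells/well) and exposed to compound for 16 h. Lysis was at 4 °C by sonication in Tris/NaCl/Triton/SDS buffer, pH 7.4, with protease and phosphatase inhibitors. Lysates were run on SDS-PAGE, transferred to PVDF and probed for STAT3, pSTAT3 and NQO1 with GAPDH as loading control. Immunoblots were imaged on an Odyssey system.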

Signal transducer and activator of transcription 3 (Homo sapiens), sequence (P40763 whole entry): as the sequence (P40763 whole entry) above
Protein cereblon/E3 ubiquitin-protein ligase ZFP91, sequence (Q96JP5 2-570 partner limits assumed): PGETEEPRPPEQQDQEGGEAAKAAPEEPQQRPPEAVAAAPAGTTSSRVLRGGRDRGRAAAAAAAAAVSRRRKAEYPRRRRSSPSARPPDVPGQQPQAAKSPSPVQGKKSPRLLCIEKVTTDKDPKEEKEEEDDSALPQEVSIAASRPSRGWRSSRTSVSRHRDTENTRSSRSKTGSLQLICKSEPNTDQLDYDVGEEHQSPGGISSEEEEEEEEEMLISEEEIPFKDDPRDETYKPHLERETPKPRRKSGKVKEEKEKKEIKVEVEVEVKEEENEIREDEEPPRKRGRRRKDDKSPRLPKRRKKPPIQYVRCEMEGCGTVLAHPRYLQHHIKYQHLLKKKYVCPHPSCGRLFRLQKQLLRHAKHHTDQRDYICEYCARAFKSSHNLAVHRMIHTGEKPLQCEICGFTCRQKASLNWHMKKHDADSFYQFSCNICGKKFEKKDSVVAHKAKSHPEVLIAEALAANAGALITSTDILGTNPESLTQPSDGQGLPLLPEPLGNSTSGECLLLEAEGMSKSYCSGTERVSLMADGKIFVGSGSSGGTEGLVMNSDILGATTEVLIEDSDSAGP
Protein cereblon/E3 ubiquitin-protein ligase ZFP91, sequence (Q96SW2 whole entry): as the sequence (Q96SW2 whole entry) above
NAD(P)H dehydrogenase [quinone] 1 (Homo sapiens), sequence (P15559 whole entry): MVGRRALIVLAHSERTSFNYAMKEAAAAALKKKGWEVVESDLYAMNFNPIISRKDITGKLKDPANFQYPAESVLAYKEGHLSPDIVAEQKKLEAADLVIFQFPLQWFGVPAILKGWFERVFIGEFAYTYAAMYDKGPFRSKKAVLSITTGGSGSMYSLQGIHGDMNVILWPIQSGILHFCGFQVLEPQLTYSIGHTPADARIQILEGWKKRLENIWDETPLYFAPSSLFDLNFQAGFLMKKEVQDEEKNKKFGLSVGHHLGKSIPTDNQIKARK

Row | SMILES | IC50 (MIA PaCa-2) | IC50 (BXPC-3 [1]) | IC50 (HEK293) | also measured
1 | CC(=O)c1cc2c(o1)C(=O)c1ccccc1C2=O [NAPABUCASIN] | 1.2 µM | 1.4 µM | 10.4 µM | DC50 [2]: 2.1 µM; inhibition (BXPC-3 [3]): Active; Activity (BXPC-3 [4]): Active; Activity [5]: Active; Activity [6]: inactive; IC50 (BXPC-3 [7]): 1.8 µM; IC50 (BXPC-3 [8]): 1.3 µM; inhibition (BXPC-3 [9]): Active
2 | Cc1ncsc1-c1ccc(CNC(=O)[C@@H]2C[C@@H](O)CN2C(=O)[C@@H](NC(=O)COCCNC(=O)c2cc3c(o2)C(=O)c2ccccc2C3=O)C(C)(C)C)cc1 | 15.8 µM | > 30 µM | > 30 µM | –
3 | O=C1CCC(N2C(=O)c3cccc(C#CCCCNC(=O)c4cc5c(o4)C(=O)c4ccccc4C5=O)c3C2=O)C(=O)N1 (stereo unspecified) | 2.1 µM | 5.3 µM | 18.6 µM | –
4 | O=C1CCC(N2C(=O)c3cccc(NCCN4CCN(CCNC(=O)c5cc6c(o5)C(=O)c5ccccc5C6=O)CC4)c3C2=O)C(=O)N1 (stereo unspecified) | 18.1 µM | 25.6 µM | – | –
5 | O=C1CCC(N2C(=O)c3ccc(NCCOCCOCCNC(=O)c4cc5c(o4)C(=O)c4ccccc4C5=O)cc3C2=O)C(=O)N1 (stereo unspecified) | – | – | > 10 µM | –
6 | CN1C(=O)CCC(N2C(=O)c3cccc(NCCCCCC4CCN(CCNC(=O)c5cc6c(o5)C(=O)c5ccccc5C6=O)CC4)c3C2=O)C1=O (stereo unspecified) | 2.7 µM | 3.4 µM | > 30 µM | Activity [10]: inactive; inhibition [11]: Active

The next lines start with results.

Row | IC50 (MIA PaCa-2) | IC50 (BXPC-3 [1]) | SMILES | IC50 (HEK293) | also measured
7 | 5 µM | 7.5 µM | O=C1CCC(N2C(=O)c3cccc(NCCOCCOCCOCCOCCOCCOCCNC(=O)c4cc5c(o4)C(=O)c4ccccc4C5=O)c3C2=O)C(=O)N1 (stereo unspecified) | 10.8 µM | –
8 | 13.7 µM | – | O=C1CCC(N2Cc3c(NCCOCCOCCNC(=O)c4cc5c(o4)C(=O)c4ccccc4C5=O)cccc3C2=O)C(=O)N1 (stereo unspecified) | > 30 µM | –
9 | 2 µM | 4.2 µM | O=C1CCC(N2C(=O)c3cccc(OCCCCNC(=O)c4cc5c(o4)C(=O)c4ccccc4C5=O)c3C2=O)C(=O)N1 (stereo unspecified) | > 10 µM | –
10 | 2.1 µM | 4.5 µM | O=C1CCC(N2C(=O)c3cccc(NCCOCCOCCOCCNC(=O)c4cc5c(o4)C(=O)c4ccccc4C5=O)c3C2=O)C(=O)N1 (stereo unspecified) | 11.2 µM | –
11 | 1.6 µM | 4.1 µM | O=C1CCC(N2C(=O)c3cccc(NCCCCNC(=O)c4cc5c(o4)C(=O)c4ccccc4C5=O)c3C2=O)C(=O)N1 (stereo unspecified) | – | –
12 | 4 µM | 1.7 µM | O=C1CCC(N2C(=O)c3cccc(NCCNC(=O)c4cc5c(o4)C(=O)c4ccccc4C5=O)c3C2=O)C(=O)N1 (stereo unspecified) | > 30 µM | –
13 | 1.8 µM | 3.2 µM | O=C1CCC(N2C(=O)c3cccc(NCCCCCNC(=O)c4cc5c(o4)C(=O)c4ccccc4C5=O)c3C2=O)C(=O)N1 (stereo unspecified) | > 10 µM | –
14 | 16.7 µM | 20.4 µM | O=C(COc1cccc2c1C(=O)N(C1CCC(=O)NC1=O)C2=O)NCCOCCOCCNC(=O)c1cc2c(o1)C(=O)c1ccccc1C2=O (stereo unspecified) | – | –
